Results published in ChEMBL document CHEMBL4818983, “Structure-activity relationship and hypoglycemic activity of tricyclic matrines with advantage of treating diabetic nephropathy” (Eur J Med Chem, 2020).
Activity calls are given as the source filed them. The calls are words filed in the database; no cut-off is given here.

What was measured:
[1] = system: HepG2; assay: Increase in glucose consumption in human HepG2 cells assessed as Gx/GDMSO ratio at 5 mM by glucose oxidase assay; assay type: functional
In short: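 HepG2 glucose consumption screen. Test compounds at 25 μM, metformin at 5 mM. Activity expressed as ratio of glucose consumption to DMSO-treated cells (Gx/G_DMSO).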

[2] = system: L6; assay: Increase in glucose consumption in rat L6 cells at 20 uM after 24 hrs by glucose oxidase assay; assay type: functional, cell-based
In short: (§1)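 L6 myotubes treated with DMSO, compound or RGZ (20 μM) at the indicated concentrations for 24 h. Culture supernatants assayed for glucose consumption and lactate release; lysed cells assayed for ATP, normalized to protein. Mean ± SD of 3 independent experiments vs DMSO.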

[3] = system: Mus musculus; assay: Antidiabetic activity in KK-Ay mouse assessed as reduction in fasting blood glucose level at 5 mg/kg, po for 50 days by glucose oxidase method (reference value: 13.2 +/- 2.06 mM); assay type: functional; settings: time 50 day
In short: (§2)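 Lipogenic-diet KK-Ay mice given 50 or 100 mg/kg compound or 5 mg/kg rosiglitazone orally for 50 days, C57BL/6J as normal controls. Fasting blood glucose, glycosylated haemoglobin, AGE, insulin, HOMA-IR, cholesterol, LDL-c, TG, serum creatinine and BUN determined. Mean ± SD, 8-9 mice per group.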

[4] = system: Mus musculus; assay: Antidiabetic activity in KK-Ay mouse assessed as effect on glycosylated haemoglobin level at 5 mg/kg, po for 50 days by glucose oxidase method (reference value: 8.74 +/- 1.08%); assay type: functional; settings: time 50 day; in short: as §2
[5] = system: Mus musculus; assay: Antidiabetic activity in KK-Ay mouse assessed as effect on AGE level at 5 mg/kg, […] by ELISA (Rvb 2.85 +/- 0.92 ug/ml); assay type: functional
[6] = system: Mus musculus; assay: Antidiabetic activity in KK-Ay mouse assessed as effect on insulin level at 5 mg/kg, […] by ELISA (reference value: 226 +/- 15.5 mU/l); assay type: functional
[7] = system: Mus musculus; assay: Antidiabetic activity in KK-Ay mouse assessed as effect on HOMA-IR level at 5 mg/kg, […] by ELISA (reference value: 137 +/- 18.4); assay type: functional
[8] = system: Mus musculus; assay: Antidiabetic activity in KK-Ay mouse assessed as effect on cholesterol level at 5 mg/kg, […] by ELISA (reference value: 7.38 +/- 1.03 mM); assay type: functional
[9] = system: Mus musculus; assay: Antidiabetic activity in KK-Ay mouse assessed as effect on LDL level at 5 mg/kg, […] by ELISA (reference value: 1.11 +/- 0.24 mM); assay type: functional
[10] = system: Mus musculus; assay: Antidiabetic activity in KK-Ay mouse assessed as effect on Triglycerides level at 5 mg/kg, po for 24 hrs by ELISA (reference value: 4.01 +/- 1.83 mM); assay type: functional
[11] = system: Mus musculus; assay: Antidiabetic activity in KK-Ay mouse assessed as effect on serum Creatinine level at 5 mg/kg, po for 24 hrs by ELISA (reference value: 124 +/- 35.1 uM); assay type: functional
[12] = system: Mus musculus; assay: Antidiabetic activity in KK-Ay mouse assessed as effect on BUN level at 5 mg/kg, […] by ELISA (reference value: 12.8 +/- 2.97 mM); assay type: functional
[13] = system: Mus musculus; assay: Anti-diabetic activity in overnight fasted diabetic KK-Ay mouse assessed as increase in insulin responsiveness by measuring blood glucose at 5 mg/kg, po measured after 35 days by insulin tolerance test; assay type: functional, organism-based; settings: time 35.0 day
In short: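 KK-Ay mice orally treated with 50 or 100 mg/kg compound or 5 mg/kg rosiglitazone, C57BL/6J as normal controls. After 35 days of treatment, oral glucose tolerance test and insulin tolerance test run. Blood glucose plotted against time, AUC calculated. Mean ± SD, 8-9 mice per group.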

[14] = Effect on high fat diet-fed KK-Ay mouse model of obesity and diabetes assessed as food intake at 5 mg/kg, po (reference value: 5.67 +/- 0.55 g/day); assay type: ADME, organism-based; settings: in vivo
In short: (§3)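 KK-Ay mice on lipogenic diet, with C57BL/6J mice as normal controls, dosed orally at 50 or 100 mg/kg (test) or 5 mg/kg (RGZ). Food intake (g/day), water intake (mL/day) and body weight recorded before and after treatment; body weight gain calculated. Mean±SD, 8-9 mice per group.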

[15] = Effect on high fat diet-fed KK-Ay mouse model of obesity and diabetes assessed as water intake at 5 mg/kg, po (reference value: 21.2 +/- 4.17 ml/day); assay type: ADME, organism-based; settings: in vivo; in short: as §3
[16] = Effect on high fat diet-fed KK-Ay mouse model of obesity and diabetes assessed as total body weight gain at 5 mg/kg, po (reference value: 43.5 +/- 5.24 g); assay type: ADME, organism-based; settings: in vivo; in short: as §3
[17] = system: Mus musculus; assay: Anti-diabetic activity in high fat diet-fed KK-Ay mouse model of obesity and diabetes assessed reduction in total protein level in urine at 5 mg/kg, po measured after 24 hrs; assay type: functional, organism-based
In short: (§4)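 Before study end, 24-h urine collected from C57BL/6J controls and KK-Ay mice (untreated, oral 50 or 100 mg/kg compound, or 5 mg/kg rosiglitazone). Volume, glucose, total protein and microalbumin measured by kits. Mean ± SD, 8-9 mice per group, vs C57BL/6J or untreated KK-Ay.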

[18] = system: Mus musculus; assay: Anti-diabetic activity in high fat diet-fed KK-Ay mouse model of obesity and diabetes assessed as reduction in microalbumin level in urine at 5 mg/kg, po measured after 24 hrs; assay type: functional, organism-based; in short: as §4
[19] = system: Mus musculus; assay: Anti-diabetic activity in high fat diet-fed KK-Ay mouse model of obesity and diabetes assessed as improved pathological changes in kidney at 5 mg/kg, po by hematoxylin and eosin staining based histopathological analysis; assay type: functional, organism-based
In short: (§5)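 Mice sacrificed at study end, with KK-Ay given 50 or 100 mg/kg compound or 5 mg/kg rosiglitazone orally and C57BL/6J as normal controls. Kidney and pancreas sections H&E stained, imaged at 200×, pathological changes scored. Mean ± SD of 8-9 mice per group.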

[20] = system: Mus musculus; assay: Anti-diabetic activity in high fat diet-fed KK-Ay mouse model of obesity and diabetes assessed as improved pathological changes in pancreas at 5 mg/kg, po by hematoxylin and eosin staining based histopathological analysis; assay type: functional, organism-based; in short: as §5
[21] = system: HepG2; assay: Induction of glycolysis in human HepG2 cells assessed as reduction in cellular ATP production at 20 uM measured after 24 hrs; assay type: functional, cell-based
In short: (§6)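 HepG2 cells treated 24 h at the indicated concentrations; RGZ as reference. Supernatants used for glucose consumption and lactate release; lysed cells used for ATP, normalized to protein content. Mean ± SD of 3 or 4 separate experiments; compared with DMSO.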

[22] = system: HepG2; assay: Increase in glucose consumption in human HepG2 cells at 20 uM measured after 24 hrs; assay type: functional, cell-based; in short: as §6
[23] = system: L6; assay: Induction of glycolysis in rat L6 cells assessed as reduction in cellular ATP production at 20 uM measured after 24 hrs; assay type: functional, cell-based; in short: as §1
[24] = system: L6; assay: Increase in glucose consumption in rat L6 cells at 20 uM measured after 24 hrs; assay type: functional, cell-based; in short: as §1
[25] = system: L6; assay: Induction of glycolysis in rat L6 cells assessed as increase in lactate release at 20 uM measured after 24 hrs
[26] = system: HepG2; assay: Induction of glycolysis in human HepG2 cells assessed as increase in lactate release at 20 uM measured after 24 hrs

For `CN(C)C(=N)NC(=N)N` [METFORMIN], the Ratio [1] was 1.53.

In the case of `CN(CCOc1ccc(CC2SC(=O)NC2=O)cc1)c1ccccn1` (stereo unspecified) [ROSIGLITAZONE], the Activity [2] is reported as “Active”, the Activity [3] is reported as 7.66 mM and the Activity [4] is reported as 6.09%. It also gave an Activity [5] of 1.27 µg/mL, an Activity [6] of 89.3 mU/L and an Activity [7] of 30.4. The Activity [8] was 8.31 mM, the Activity [9] was 1.08 mM and the Activity [10] was 1.84 mM. The Activity [11] was 51.6 µM, the Activity [12] was 12 mM and the Activity [13] was “Active”. For the same molecule, the Activity [14] was 4.58 g/day, the Activity [15] was 6.1 mL/day and the Activity [16] was 6.82 g. The Activity [17] was “Active”, the Activity [18] was “Active” and the Activity [19] was “Active”. For the same molecule, the Activity [20] was “Active”, the Activity [21] was “Active” and the Activity [22] was “Active”. The Activity [23] was “Dose-Dependent Effect”, the Activity [24] was “Active” and the Activity [25] was “Active”. For the same molecule, the Activity [26] was “Active”.
